Data published in the RNAGym collection of RNA variant scans (doi:10.1126/science.aae0568).
Fewer inactive variants are shown than the library holds.

B1: tRNA (parent)
chain: GUUCCGUUGGCGUAAUGGUAACGCGUCUCCCUCCUAAGGAGAAGACUGCGGGUUCGAGUCCCGUACGGAACG

Variants of: B1
Assay: yeast fitness relative to wild type (ratio to wild type); higher = fitter; tRNA-Arg(CCU), competitive growth, 37 C, YPD
Summary of the method: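 Gene amplicons from the start population and from each of six end populations were read by 100-nucleotide paired-end sequencing. Those end populations came from pooled Saccharomyces cerevisiae strains carrying tRNA-Arg(CCU) gene variants at the native locus, competed in YPD at 37°C for 24 hours. Fitness relative to wild type was worked out from changes in genotype frequencies. Genotypes needed ≥ 100 starting reads, and estimates < 0.5 were set to 0.5.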

Variant	yeast fitness
U2G C5A U19A A43G	≤ 0.5
U2C U26C C55A	0.732
U2C U16A C49U A65C A69C	≤ 0.5
U2G C4A A37U	≤ 0.5
U2G C61U A70G	0.795
U2G G44C G58C	0.647
U2G C27U C46U G58A	0.662
U2G C33U A65C	≤ 0.5
U2C U7A C22A A36U A45U C60U C62U C66U	0.541
U2C U16C C27G C55U U59G	≤ 0.5
U2C G39A G44A	0.66
U2G G18C U26A C33U C46U A57C	≤ 0.5
U2C G63A	0.799
U2G G9C A20G A42C C46G C49U G63A A69C	≤ 0.5
U2G C27G G63A A65C G68C	0.632
U2C U7A C24A A37G A42U G48C U54A	≤ 0.5
U2G C62G A69C	≤ 0.5
U2G C11G A36C C61G G63A	≤ 0.5
U2G C5A G10C	≤ 0.5
U2C G18C A21G	0.569
U2G A36G A69U	0.56

Variant	yeast fitness
U2G G9A A69U	0.577
U2C U8G G23A C24G G44A	≤ 0.5
U2C G38A	0.901
U2G C66U	0.858
U2G U7C C29G C60A	≤ 0.5
U2C U35A C60A	≤ 0.5
U2G C27G G67C	≤ 0.5
U2G C27G G67U	≤ 0.5
U2C U3A C31G U35A	≤ 0.5
U2C U3C A45G C61A	≤ 0.5
U2C U16A G38C G63A	0.552
U2G A43U G67C	0.668
U2G C4U G56A C61A C62U A65U A69C	≤ 0.5
U2G G9C A65C	0.548
U2G A14C A42C C49U A65C	≤ 0.5
U2C G48A	0.928
U2G U3C A21C	≤ 0.5
U2G G6A C27G U54C C62U	≤ 0.5
U2C U7A C34U G44C	≤ 0.5
U2G G50C U59A	0.547
U2G A20C G25A A69C	≤ 0.5

Variant	yeast fitness
U2C G23A G38A G56C C61U G67A	≤ 0.5
U2C U3C G25C C27G	≤ 0.5
U2G C4U U16A C27G A42U U53C	0.564
U2C U3C C34U	0.571
U2G U16G C27A A36C A70C	≤ 0.5
U2G U8A G23A U26G A43G	0.576
U2G C27G	0.546
U2G C27U	0.878
U2G G25A U53A	≤ 0.5
U2G G52A G56A	0.81
U2C G52C	0.661
U2G U3A C5U U7C U8C A20C U35C A37U A57C	≤ 0.5
U2G A37C U54C	≤ 0.5
U2G A40C G63A G68C	≤ 0.5
U2G C11A C30A A57U	≤ 0.5
U2C U47A U64A	≤ 0.5
U2C U47C G67C	0.719
U2G C11G G38C G44A	≤ 0.5
U2C G48C C49U U53C	≤ 0.5
U2G A40G G41C C60G	0.688
U2G U7G U26A C49U A65U	≤ 0.5

Variant	yeast fitness
U2G C11G A20U C24G A42G	≤ 0.5
U2G G6A	0.634
U2C U13C	0.991
U2G A20C G38A C46A	≤ 0.5
U2G G48C G52C C62G C66U	≤ 0.5
U2G C34U A69U	0.543
U2G C4U A36G A45U	0.537
U2C G18C G23C C33U G39A A43U C62A G63C	0.851
U2C U13A G39C C60G	≤ 0.5
U2G C29G C33G	≤ 0.5
U2G G6A C27U G39C	≤ 0.5
U2G C4A C22U U28G A42U C62U A70U	≤ 0.5
U2C U13A C61U	≤ 0.5
U2G G9C A14C C27U G58A	≤ 0.5
U2C U8G C49A C55U C66A A69C	≤ 0.5
U2G C30A C46U G52C	≤ 0.5
U2G C29G U47C	0.557
U2C U16A A40G G48A	≤ 0.5
U2G G12C	0.757
U2G G18C G23U C27U U64A	≤ 0.5
